A short description of assay [1]: SK-BR-3 cell growth inhibitors, pilot screen, 24 h, human (AID 572;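 active = viability at or below 10% of carrier control in both of two separate runs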;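 note: compound exposure lasted between 18 and 24 h rather than exactly 24 h; 100% = carrier-treated control wells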). The note with it: SK-BR-3 viability, CellTiter-Glo luminescence, at 10 µM, stronger effect = lower value. A general note: Cellular ATP, detected with luciferase, serves as a proxy for viable cell number.
Assay [2] can be described thus: HUVEC growth inhibition – cell-based, human, primary screen (AID 575;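 active = viability at or below 30% in both replicate assays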;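 note: 100% = median of untreated cell wells with 0.1% DMSO on each plate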). The note with it: HUVEC proliferation, CellTiter-Glo luminescence, 72 h; at 10 µM; stronger effect = lower value. The essentials: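 Assay system: Primary human umbilical vein endothelial cells | Quantity: 1250 cells per well | Medium: Supplemented EBM, 2% fetal bovine serum | Detection: CellTiter-Glo luminescence measuring cellular ATP | Read-out: % viability vs DMSO wells | Plate: Collagen-coated 384-well format | Times: 72 h exposure, 37 °C, 5% CO2, 30 min RT equilibration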

A short description of assay [3]: growth inhibitors of H69AR lung tumor, primary screen, human, duplicate replicates (AID 580).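 Note: 100% = mean luminescence of untreated wells and 0% = no signal.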 The following applies: H69AR lung tumor cells viability, ATP luminescence, 72 h; at 10 µM; stronger effect = lower value.
A short description of assay [4]: reversal of MRP1-mediated doxorubicin resistance, pilot screen, H69AR cells, doxorubicin co-treatment (AID 601;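 active = viability loss from added drug above about 55%, and viability with drug at most 40%, in both replicates, limit read from the data, passing the limit was not always enough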). The note with it: CellTiter-Glo, 72 h, at 10 µM; for differential viability (reversal): stronger effect = higher value.
A short description of assay [5]: 384-well plate pilot, post-Golgi transport modulator project, inhibition of yeast transport mutant growth (AID 636; in the data active = inhibition above about 31%). The note with it: absorbance 615 nm, about 18 h, stronger effect = higher value.
A short description of assay [6]: growth suppression of yeast trafficking mutant, preliminary HTS, modulators of trafficking downstream of Golgi apparatus project, 1536-format plate, OD 615 nm (AID 637; in the data active = inhibition above about 30%). The following applies: yeast transport mutant growth, absorbance 615 nm, 18 h; stronger effect = higher value.
The mark [7] stands for this setting: H69AR cells + 2 uM doxorubicin, measured here: viability with 2 uM doxorubicin, stronger effect = lower value.
Where [8] appears, read: H69AR cells, compound alone cytotoxicity.

Calls of active or inactive are those of the source.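 Rule for the calls, unless noted: active = viability at or under a set limit in both replicates, limit being median viability minus 3 SD (cut at about 48% in these data, passing the limit was not always enough); inconclusive = at or under the limit in just one replicate; inactive = at or above the limit in both replicates.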

What is called viability is a read-out of living cells in per cent, often relative to untreated cells. By inhibition is commonly meant the change of the read-out against control, counted positive when it falls. Consider `CCCCC(=O)Nc1ccc(NC(=O)C2CC2)nc1`, for which the viability in assay [1] is 91% (inactive); in assay [2] it was 108% (inactive); in assay [3], 101% (inactive); in assay [4] (setting [7]) it was 106%; in assay [4] (setting [8]) it was 101%. For the same compound, in assay [4] (H69AR cells + 2 uM doxorubicin), the differential viability (reversal) was -4.46% (inactive). The inhibition in assay [5] was -1.51% (inactive); in assay [6], -1.13% (inactive).

Consider `Cc1c(NC(=O)C(C)Oc2ncnc3ccccc23)c(=O)n(-c2ccccc2)n1C` (centres undefined), for which the viability in assay [1] is 115% (inactive); in assay [2] it was 91.9% (inactive); in assay [3] it was 97% (inactive); in assay [4] (setting [7]), 90%; in assay [4] (setting [8]), 97%. Also, in assay [4] (H69AR cells + 2 uM doxorubicin), the differential viability (reversal) was 7.01% (inactive). The inhibition in assay [5] was -4.42% (inactive); in assay [6], -3.28% (inactive).

Take `C/C(Nc1cccc(F)c1)=C(/C#N)C(N)=O`: the viability in assay [1] is 107% (inactive); in assay [2] it was 122% (inactive); in assay [3], 99.2% (inactive); in assay [4] (setting [7]), 93.9%; in assay [4] (setting [8]) it was 99.2%. Moreover, in assay [4] (H69AR cells + 2 uM doxorubicin), the differential viability (reversal) is 5.34% (inactive). Moreover, the results for the inhibition in assay [5] and in assay [6] were -4.32% (inactive) and -5.64% (inactive), respectively.

As to `COCCNC(=O)CN1CCC(NC(=O)Nc2ccc(C(F)(F)F)cc2)CC1`, the viability is 92% (inactive) in assay [1]; 96.5% (inactive) in assay [2]; 102% (inactive) in assay [3]; 93.5% in assay [4] (setting [7]); 102% in assay [4] (setting [8]). Further, the differential viability (reversal) in assay [4] (H69AR cells + 2 uM doxorubicin) was 8.66% (inactive). Besides, the inhibition is -5.54% (inactive) in assay [5] and 0.55% (inactive) in assay [6].

With `COc1ccccc1CN1CC(C(=O)NCc2cccnc2)CC1=O` (centres undefined), the viability was 134% (inactive) in assay [1]; 95.5% (inactive) in assay [2]; 91.5% (inactive) in assay [3]; 89.2% in assay [4] (setting [7]); 91.5% in assay [4] (setting [8]). Besides, the differential viability (reversal) in assay [4] (H69AR cells + 2 uM doxorubicin) was 2.3% (inactive). The inhibition in assay [5] was -2.99% (inactive); in assay [6], 3.77% (inactive).

Regarding `CCOCCCNC(=O)C1CCC(CNS(=O)(=O)c2cccc3nsnc23)CC1` (centres undefined), the viability in assay [1] is 102% (inactive); in assay [2], 84.6% (inactive); in assay [3], 88.3% (inactive); in assay [4] (setting [7]), 93.6%; in assay [4] (setting [8]) it was 88.3%. Moreover, the differential viability (reversal) in assay [4] (H69AR cells + 2 uM doxorubicin) is -5.31% (inactive). Further, the inhibition was 0% (inactive) in assay [5] and -4.92% (inactive) in assay [6].

`CC(C)[N+]1(C)[C@@H]2CC[C@H]1CC(OC(=O)C(CO)c1ccccc1)C2` (some centres undefined): the viability in assay [1] was 113% (inactive); in assay [2], 96% (inactive); in assay [3], 100% (inactive); in assay [4] (setting [7]), 90.9%; in assay [4] (setting [8]) it was 100%. The differential viability (reversal) in assay [4] (H69AR cells + 2 uM doxorubicin) is 9.31% (inactive). Further, the inhibition in assay [5] was -6.36% (inactive); in assay [6], -2.83% (inactive).

`CCOC(=O)c1cccc(NC(=O)CSc2nnc(-c3cccnc3)n2C)c1`: the viability in assay [1] was 99% (inactive); in assay [2], 107% (inactive); in assay [3], 98.3% (inactive); in assay [4] (setting [7]) it was 92.7%; in assay [4] (setting [8]) it was 98.3%. The differential viability (reversal) in assay [4] (H69AR cells + 2 uM doxorubicin) was 5.64% (inactive). The inhibition is -3.38% (inactive) in assay [5] and -0.73% (inactive) in assay [6].

Take `CC(=O)Oc1cccc2c1C(=O)c1c(OC(C)=O)cc(C(=O)O)cc1C2=O`: the viability was 90% (inactive) in assay [1]; 60.2% (inactive) in assay [2]; 86.7% (inactive) in assay [3]; 86.4% in assay [4] (setting [7]); 86.7% in assay [4] (setting [8]). The differential viability (reversal) in assay [4] (H69AR cells + 2 uM doxorubicin) was 0.27% (inactive). The inhibition in assay [5] was 4.16% (inactive); in assay [6], 7.17% (inactive).

As for `CC(C)N(C(=O)N1CCC(c2nc(-c3ccncc3)no2)CC1)C(C)C`, the viability in assay [1] is 79% (inactive); in assay [2], 105% (inactive); in assay [3], 102% (inactive); in assay [4] (setting [7]), 106%; in assay [4] (setting [8]), 102%. Further, the differential viability (reversal) in assay [4] (H69AR cells + 2 uM doxorubicin) was -3.66% (inactive). In addition, the inhibition is -4.86% (inactive) in assay [5] and -5.64% (inactive) in assay [6].

Turning to `CN1[C@@H]2CC(OC(=O)[C@H](CO)c3ccccc3)C[C@H]1[C@@H]1O[C@@H]12` (some centres undefined), the viability is 104% (inactive) in assay [1]; 96.7% (inactive) in assay [2]; 102% (inactive) in assay [3]; 95.3% in assay [4] (setting [7]); 102% in assay [4] (setting [8]). The differential viability (reversal) in assay [4] (H69AR cells + 2 uM doxorubicin) was 6.26% (inactive). The inhibition in assay [5] is -2.08% (inactive); in assay [6] it was -2.83% (inactive).

For `COCCNC(=O)NC(=O)COC(=O)Cc1ccc2c(c1)OCCO2`, the viability in assay [1] was 81% (inactive); in assay [2], 111% (inactive); in assay [3], 99.2% (inactive); in assay [4] (setting [7]), 92.6%; in assay [4] (setting [8]) it was 99.2%. Moreover, the differential viability (reversal) in assay [4] (H69AR cells + 2 uM doxorubicin) was 6.6% (inactive). Besides, the values for the inhibition in assay [5] and in assay [6] were -2.88% (inactive) and 3.82% (inactive), respectively.

In the case of `O=C(c1ccco1)N1CCN(CC2CC3C=CC2C3)CC1` (centres undefined), the viability is 91% (inactive) in assay [1]; 110% (inactive) in assay [2]; 95.8% (inactive) in assay [3]; 90.1% in assay [4] (setting [7]); 95.8% in assay [4] (setting [8]). In assay [4] (H69AR cells + 2 uM doxorubicin), the differential viability (reversal) was 5.7% (inactive). Further, the figures for the inhibition in assay [5] and in assay [6] were -1.43% (inactive) and -2.13% (inactive), respectively.

For the origin of these results see PubChem BioAssay.
